In data set [1] the target is T1, Thioredoxin glutathione reductase (Schistosoma mansoni, UniProt Q962Y6).
T1 sequence (Q962Y6 whole entry): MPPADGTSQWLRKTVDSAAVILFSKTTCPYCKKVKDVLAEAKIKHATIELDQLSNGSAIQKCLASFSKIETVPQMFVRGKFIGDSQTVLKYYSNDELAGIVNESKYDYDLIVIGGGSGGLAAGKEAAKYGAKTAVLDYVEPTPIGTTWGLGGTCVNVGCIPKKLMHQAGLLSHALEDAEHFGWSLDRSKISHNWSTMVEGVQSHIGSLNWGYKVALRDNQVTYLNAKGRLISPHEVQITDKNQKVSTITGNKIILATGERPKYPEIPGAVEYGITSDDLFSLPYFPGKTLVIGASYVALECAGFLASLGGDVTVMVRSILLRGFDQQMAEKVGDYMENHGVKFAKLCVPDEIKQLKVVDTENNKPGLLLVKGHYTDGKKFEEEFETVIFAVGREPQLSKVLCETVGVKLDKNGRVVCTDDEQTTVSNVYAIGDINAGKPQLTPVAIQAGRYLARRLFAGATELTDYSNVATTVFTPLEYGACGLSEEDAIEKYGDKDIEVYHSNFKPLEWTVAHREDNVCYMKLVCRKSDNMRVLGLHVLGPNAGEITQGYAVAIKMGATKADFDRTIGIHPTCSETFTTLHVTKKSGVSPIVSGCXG
Description: Inhibition of Schistosoma mansoni recombinant thioredoxin glutathione reductase assessed as 5-thio-2nitrobezoic acid formation after 3 mins.

Data set [2] relates to Schistosoma mansoni. Description: Antiparasitic activity against Schistosoma mansoni cercariae infected in female Swiss-Webster mouse assessed as worm contraction at 50 uM after 24 to 48 hrs by stereomicroscopy. It counts as functional, organism-based. The method in brief: (§1)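 Adult worms were washed in RPMI 1640 with 25 mM HEPES, penicillin, streptomycin and 10% FBS, then held 15–20 per well overnight at 37°C in 5% CO₂. Medium was renewed the next day. Compounds from 10 mM DMSO stocks were added at 10 or 50 μM, with equal DMSO volumes in all wells and DMSO-only negative controls. After compound removal, morphology and mobility were followed over days.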

Data set [3] relates to Schistosoma mansoni. Description: Antiparasitic activity against Schistosoma mansoni cercariae infected in female Swiss-Webster mouse assessed as worm contraction at 10 uM after 24 to 48 hrs by stereomicroscopy. It counts as functional, organism-based. The method in brief:
as §1

Data set [4] deals with Schistosoma mansoni. Description: Antiparasitic activity against Schistosoma mansoni infected in female Swiss-Webster mouse assessed as worm killing at 50 uM after 48 hrs by stereomicroscopy. It counts as functional. In a few lines: (§2)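 Adult S. mansoni worms were washed in complete RPMI 1640 with 25 mM HEPES, penicillin, streptomycin and 10% FBS. They were held 15–20 per well overnight at 37°C in 5% CO₂, then moved to fresh medium. Compounds from 10 mM DMSO stocks were added to final 10 or 50 μM. Controls received an equal volume of DMSO, and worm death was scored.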

Data set [5] relates to Schistosoma mansoni. Description: Antiparasitic activity against Schistosoma mansoni infected in female Swiss-Webster mouse assessed as worm killing at 10 uM after 48 hrs by stereomicroscopy. It counts as functional. The method in brief: as §2
A short description of data set [6]: Induction of NO release in pH 7.4 buffer solution at 5:1 excess of L-cysteine after 1 hr incubation by Griess assay. It counts as physicochemical. The settings on record: pH 7.4, 1 h. In a few lines: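 Compound was incubated 1 hr at 37 °C in pH 7.4 buffer with a 5:1 molar excess of L-cysteine. Nitrite was measured by Griess reaction and reported as % NO₂⁻ (mol/mol) ± SE.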

In data set [7] the test system is Schistosoma mansoni. Description: Antiparasitic activity against Schistosoma mansoni infected in female Swiss-Webster mouse assessed as worm killing at 50 uM after 72 hrs by stereomicroscopy. It counts as functional, organism-based. The method in brief:
as §1

Data set [8] concerns Schistosoma mansoni. Description: Antiparasitic activity against Schistosoma mansoni cercariae infected in female Swiss-Webster mouse assessed as female worm contraction at 10 uM after 24 to 48 hrs by stereomicroscopy. It counts as functional, organism-based. The method in brief:
as §1

Data set [9] deals with Schistosoma mansoni. Description: Antiparasitic activity against Schistosoma mansoni infected in female Swiss-Webster mouse assessed as worm killing at 10 uM after 144 hrs by stereomicroscopy.
For data set [10], the system named is Schistosoma mansoni. Description: Antiparasitic activity against Schistosoma mansoni infected in female Swiss-Webster mouse assessed as worm killing at 50 uM after 144 hrs by stereomicroscopy.
For data set [11], the system named is Schistosoma mansoni. Description: Antiparasitic activity against Schistosoma mansoni infected in female Swiss-Webster mouse assessed as worm killing at 50 uM after 24 hrs by stereomicroscopy. It counts as functional, organism-based. The method in brief: as §1
The test system of data set [12] is Schistosoma mansoni. Description: Antiparasitic activity against Schistosoma mansoni cercariae infected in female Swiss-Webster mouse assessed as male worm contraction at 50 uM after 24 to 48 hrs by stereomicroscopy. It counts as functional, organism-based. In a few lines: as §1
Data set [13] concerns Schistosoma mansoni. Description: Antiparasitic activity against Schistosoma mansoni infected in female Swiss-Webster mouse assessed as worm killing at 10 uM after 96 hrs by stereomicroscopy. It counts as functional, organism-based. The method in brief: as §1

Molecules are shown by their SMILES. Calls of active or inactive are those of the source. The calls are words filed in the database; no cut-off is given here.

As usually defined, the IC50 is the concentration needed to halve the response being measured.

As to `NC(=O)c1nonc1COc1ccc2c(c1)C1CN(C(=O)C3CCCCC3)CC(=O)N1CC2` (stereo not given), the IC50 in data set [1] (read-out: IC50) was more than 50000 nM. The result in the data set with Schistosoma mansoni [2], in the data set with Schistosoma mansoni [3], with Schistosoma mansoni [4] and with Schistosoma mansoni [5] was inactive.
Turning to `O=C(C1CCCCC1)N1CC(=O)N2CCc3ccc(OCCCOc4nonc4S(=O)(=O)c4ccccc4)cc3C2C1` (stereo not given), the IC50 in data set [1] (read-out: IC50) is more than 50000 nM. Besides, the outcome in the data set with Schistosoma mansoni [2] and in the data set on Schistosoma mansoni [3] was Active. In addition, the outcome with Schistosoma mansoni [4] and with Schistosoma mansoni [5] was inactive.
Regarding `N#Cc1c(C(=O)N2CC(=O)N3CCc4ccccc4C3C2)no[n+]1[O-]` (stereo not given), in [1] (read-out: IC50), the IC50 is 316 nM. Also, the outcome in the data set on Schistosoma mansoni [2], in the data set on Schistosoma mansoni [7] and with Schistosoma mansoni [8] was Active. The Activity in data set [6] was determined as 56.2%; with Schistosoma mansoni [9], 30%.
As to `COC(=O)c1nonc1C(=O)N1CC(=O)N2CCc3ccccc3C2C1` (stereo not given), the IC50 in data set [1] (read-out: IC50) was more than 50000 nM. Also, the outcome with Schistosoma mansoni [2] and with Schistosoma mansoni [3] was Active. In addition, the Activity with Schistosoma mansoni [10] was found to be 18%; in the data set with Schistosoma mansoni [9], 15%.
Consider `N#Cc1nonc1COc1ccc2c(c1)C1CN(C(=O)C3CCCCC3)CC(=O)N1CC2` (stereo not given), for which the IC50 in [1] (read-out: IC50) is more than 50000 nM. In addition, in the data set with Schistosoma mansoni [2], the outcome was Active. Moreover, the result in the data set with Schistosoma mansoni [3], in the data set with Schistosoma mansoni [4] and in the data set with Schistosoma mansoni [5] was inactive.
In the case of `NC(=O)c1nonc1C(=O)N1CC(=O)N2CCc3ccccc3C2C1` (stereo not given), the concentration for half-maximal inhibition (IC50) in data set [1] (read-out: IC50) was more than 50000 nM. Besides, the result in the data set on Schistosoma mansoni [2] and with Schistosoma mansoni [3] was Active. For the same compound, the Activity with Schistosoma mansoni [10] and in the data set with Schistosoma mansoni [9] was 23% throughout.
For `O=C(C1CCCCC1)N1CC(=O)N2CCc3ccccc3C2C1` (racemic) [PRAZIQUANTEL], in data set [1], the IC50 entry was “Not Active”. Also, the outcome in the data set on Schistosoma mansoni [2] and in the data set with Schistosoma mansoni [3] was Active. The results for the Activity in the data set on Schistosoma mansoni [10] and in the data set with Schistosoma mansoni [9] were 40% and 15%, respectively.
Turning to `NC(=O)c1c(C(=O)N2CC(=O)N3CCc4ccccc4C3C2)no[n+]1[O-]` (stereo not given), in [1] (read-out: IC50), the IC50 is 10 nM. The result in the data set with Schistosoma mansoni [2] and in the data set on Schistosoma mansoni [3] was Active. Besides, the values for the Activity (in data set [6]; in the data set on Schistosoma mansoni [10]; in the data set with Schistosoma mansoni [9]) were 1.8%, 80% and 30%, respectively.
As to `N#Cc1nonc1C(=O)N1CC(=O)N2CCc3ccccc3C2C1` (stereo not given), the IC50 in data set [1] (read-out: IC50) was more than 50000 nM. Moreover, the result in the data set with Schistosoma mansoni [2] and with Schistosoma mansoni [3] was Active. The Activity in the data set with Schistosoma mansoni [10] is on record as 25%; with Schistosoma mansoni [9], 20%.
Turning to `O=C(C1CCCCC1)N1CC(=O)N2CCc3ccc(OCCCOc4no[n+]([O-])c4S(=O)(=O)c4ccccc4)cc3C2C1` (stereo not given), the IC50 in data set [1] (read-out: IC50) is 8500 nM. Also, in the data set with Schistosoma mansoni [3], the result was inactive. The outcome with Schistosoma mansoni [5], in the data set with Schistosoma mansoni [11] and with Schistosoma mansoni [12] was Active. In [6], this compound had an Activity of 15.7%.
Regarding `N#Cc1c(COc2ccc3c(c2)C2CN(C(=O)C4CCCCC4)CC(=O)N2CC3)no[n+]1[O-]` (stereo not given), the IC50 in data set [1] (read-out: IC50) came to 350 nM. Further, the outcome with Schistosoma mansoni [2] and with Schistosoma mansoni [11] was Active. Besides, the outcome in the data set on Schistosoma mansoni [3] and in the data set on Schistosoma mansoni [5] was inactive. Further, the Activity in data set [6] worked out at 33.8%.
As for `COC(=O)c1c(C(=O)N2CC(=O)N3CCc4ccccc4C3C2)no[n+]1[O-]` (stereo not given), the IC50 in data set [1] (read-out: IC50) turned out to be 148 nM. Moreover, the result in the data set with Schistosoma mansoni [2] and with Schistosoma mansoni [3] was Active. Moreover, the Activity in [6] is less than 1%; in the data set with Schistosoma mansoni [10], 50%; with Schistosoma mansoni [9], 23%.
For the compound `NC(=O)c1c(COc2ccc3c(c2)C2CN(C(=O)C4CCCCC4)CC(=O)N2CC3)no[n+]1[O-]` (stereo not given), the IC50 in data set [1] (read-out: IC50) amounted to 83 nM. In addition, the outcome in the data set on Schistosoma mansoni [2], in the data set on Schistosoma mansoni [3], with Schistosoma mansoni [4] and in the data set on Schistosoma mansoni [5] was inactive. Further, the Activity in data set [6] is 1.1%.
For the compound `N#Cc1c(-c2ccccc2)no[n+]1[O-]` [FUROXAN], the outcome with Schistosoma mansoni [2] and in the data set on Schistosoma mansoni [3] was inactive. For the same compound, the result with Schistosoma mansoni [11] and in the data set with Schistosoma mansoni [13] was Active.
